Source: article PMC3555362 (Angewandte Chemie (International Ed. in English), 2011)
Square brackets hold non-standard residues; d marks the D form. Peptide text beside a SMILES is read from it. pT = C[C@@H](OP(=O)(O)O)[C@H](N)C(=O)O; pS = N[C@@H](COP(=O)(O)O)C(=O)O

Experiments:
[1] = test system: polo-box domain (PBD) of polo-like kinase 1 (Plk1), wild-type (His6-PBD345-603 WT); assay: fluorescence-based thermal stability; assay type: binding, human; conditions: for Thermal shift, Δ: difference between wild-type and Y417A/Y421A thermal shifts
Outline: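 Fluorescence-based thermal stability screen of phosphorylated test peptides derived from PBIP1 and TCERG1, run in parallel on wild-type Plk1 polo-box domain and on the Y417A/Y421A double mutant. The mutant was designed to weaken binding at the hydrophobic pocket, so the wild-type-minus-mutant shift reports pocket involvement.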

[2] = biological target: polo-box domain (PBD) of Plk1, His6-PBD345-603 (Homo sapiens, UniProt P53350); assay: isothermal titration calorimetry; assay type: binding
Chain of polo-box domain (PBD) of Plk1, His6-PBD345-603 (P53350 345-603): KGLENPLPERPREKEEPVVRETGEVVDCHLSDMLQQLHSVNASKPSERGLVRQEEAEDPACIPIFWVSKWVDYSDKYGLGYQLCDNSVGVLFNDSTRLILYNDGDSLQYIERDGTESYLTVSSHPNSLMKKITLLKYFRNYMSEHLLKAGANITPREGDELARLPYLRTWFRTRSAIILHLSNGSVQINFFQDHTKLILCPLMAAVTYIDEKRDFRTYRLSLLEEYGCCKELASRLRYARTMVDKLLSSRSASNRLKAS

[3] = test system: PBD of human Plk1 (GPLGSPEF-PBD371-594); assay: X-ray crystal structure of peptide in complex with PBD; assay type: binding; conditions: crystal structures 3P36 (DPPLHSpTA), 3P37 (FDPPLHSpTA), 3Q1I (FMPPPMSpSM)

| SMILES | Thermal shift, Δ [1] [°C] | Kd [2] [nM] | difference in thermal shifts between wild-type and mutant protein (in words) ([1]; wild-type PBD versus Y417A/Y421A mutant) | affinity by ITC (in words) ([2]; ITC, 25 °C, compared with peptides without Phe71) | hydrophobic pocket binding in crystal structure (in words) [3] |
| --- | --- | --- | --- | --- | --- |
| CC(=O)N[C@@H](C)C(=O)N[C@@H](CC(=O)O)C(=O)N1CCC[C@H]1C(=O)N1CCC[C@H]1C(=O)N[C@@H](CC(C)C)C(=O)N[C@@H](Cc1c[nH]cn1)C(=O)N[C@@H](CO)C(=O)N[C@H](C(=O)N[C@@H](C)C(N)=O)[C@@H](C)OP(=O)(O)O [ADPPLHSpTA] (Ac-ADPPLHS[pT]A-NH2) | −0.2 | 1320 | – | – | – |
| CC(=O)N[C@@H](CC(=O)O)C(=O)N1CCC[C@H]1C(=O)N1CCC[C@H]1C(=O)N[C@@H](CC(C)C)C(=O)N[C@@H](Cc1c[nH]cn1)C(=O)N[C@@H](CO)C(=O)N[C@H](C(=O)N[C@@H](C)C(N)=O)[C@@H](C)OP(=O)(O)O [DPPLHSpTA] (Ac-DPPLHS[pT]A-NH2) | −0.4 | 2140 | – | – | – |
| CC(=O)N[C@@H](Cc1ccccc1)C(=O)N[C@@H](CC(=O)O)C(=O)N1CCC[C@H]1C(=O)N1CCC[C@H]1C(=O)N[C@@H](CC(C)C)C(=O)N[C@@H](Cc1c[nH]cn1)C(=O)N[C@@H](CO)C(=O)N[C@H](C(=O)N[C@@H](C)C(N)=O)[C@@H](C)OP(=O)(O)O [FDPPLHSpTA] (Ac-FDPPLHS[pT]A-NH2) | 4.3 | 250 | significant difference in thermal shifts | increased affinity | – |
| CSCC[C@H](NC(=O)[C@H](COP(=O)(O)O)NC(=O)[C@H](CO)NC(=O)[C@H](CCSC)NC(=O)[C@@H]1CCCN1C(=O)[C@@H]1CCCN1C(=O)[C@@H]1CCCN1C(=O)[C@H](CCSC)NC(=O)[C@H](Cc1ccccc1)NC(C)=O)C(N)=O [FMPPPMSpSM] (Ac-FMPPPMS[pS]M-NH2) | 0.0 | 515000 | – | – | lack of hydrophobic pocket binding |
